Compound activity as filed in PubChem BioAssay.
Vif inh – HIV Vif inhibition; HEK293T cells, Vif self-association by quenched fluorescence, imaging, 24 h; actives 0.35% (n = 340,000); inhibition, % at 7.49 µM; in the data active = inhibition above about 50%, passing the limit was not always enough
NR2E3 ag-1 – activates human photoreceptor nuclear receptor NR2E3; GST-NR2E3/biotin-RetCOR TR-FRET, 1536-well; AID 2300; inhibition of corepressor binding, % at 4.78 µM; actives 0.12% (n = 320,000); Q9Y5X4;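 active = percent inhibition above the cutoff of mean plus 3 SD of all tested compounds, set per screening campaign, cut at about 20% in these data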;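 also: 0% = DMSO wells and 100% = biotin wells as full block of FRET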
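System: GST-tagged NR2E3 plus biotinylated RetCOR corepressor; Amount: 1.35 nM GST-tagged NR2E3 final; Dosing: single nominal compound dose of 4.8 µM; Schedule: 5 h incubation at 4 °C; Technique: TR-FRET with europium anti-GST and streptavidin-D2, 340 nm excitation; Controls: biotin wells as high control, 0.6% DMSO wells as low control.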
HCV core dimer – blocks dimerization of HCV core protein; TR-FRET GST/Flag-core106 dimerization, 1536-well; inhibition, % at 5 µM; actives 0.33% (n = 300,000); AID 1899;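 active = inhibition above the mean of all tested compounds plus 3 SD, set per screening campaign, cut at about 45% in these data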
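Assay system: GST-tagged and Flag-tagged HCV core protein residues 1-106 / Times: compound-protein-antibody incubation 4 h at 22.5 °C / Signal: time-resolved FRET, ex 340 nm, em 617 and 671 nm / Evaluation: % inhibition based on acceptor/donor emission ratio / Benchmarks: wells lacking GST-core106 and wells with excess unlabelled core106 / Repeats: singlicate, one well per compound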
MT1-MMP act inh – MT1-MMP (human) activation inhibition; P50281; HT1080 RFP-PRO-GFP cells, GFP/RFP ratio fluorescence, overnight; percent of plate control window, DMSO zero; GFP/RFP ratio change, % at 20 µM; actives 0.061% (n = 360,000); AID 651647;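 active = GFP/RFP ratio change of at least 30% with cell ATP level not reduced by more than half and red fluorescence within 50% of control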
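Test system: HT1080 cells expressing an RFP-PRO-GFP fluorescent reporter construct / Compound dosing: single-point 20 µM compound, 1% DMSO / Schedule: cells overnight before dosing, compound overnight, 37 °C, 5% CO2 / Evaluation: GFP/RFP fluorescence ratio / Control set: DMSO and RFP-L50D-GFP cell wells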
DAGLB inh – diacylglycerol lipase beta (human) inhibition | Q8NCG7 | HEK293T DAGLB membrane lysate, EnzChek fluorogenic substrate | inhibition, % at 5.17 µM | actives 0.059% (n = 340,000) | AID 504411; in the data active = inhibition above about 34%;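 also: 0% = enzyme with vehicle and 100% = wells lacking enzyme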
Target sequence (Q8NCG7 whole entry, looked up): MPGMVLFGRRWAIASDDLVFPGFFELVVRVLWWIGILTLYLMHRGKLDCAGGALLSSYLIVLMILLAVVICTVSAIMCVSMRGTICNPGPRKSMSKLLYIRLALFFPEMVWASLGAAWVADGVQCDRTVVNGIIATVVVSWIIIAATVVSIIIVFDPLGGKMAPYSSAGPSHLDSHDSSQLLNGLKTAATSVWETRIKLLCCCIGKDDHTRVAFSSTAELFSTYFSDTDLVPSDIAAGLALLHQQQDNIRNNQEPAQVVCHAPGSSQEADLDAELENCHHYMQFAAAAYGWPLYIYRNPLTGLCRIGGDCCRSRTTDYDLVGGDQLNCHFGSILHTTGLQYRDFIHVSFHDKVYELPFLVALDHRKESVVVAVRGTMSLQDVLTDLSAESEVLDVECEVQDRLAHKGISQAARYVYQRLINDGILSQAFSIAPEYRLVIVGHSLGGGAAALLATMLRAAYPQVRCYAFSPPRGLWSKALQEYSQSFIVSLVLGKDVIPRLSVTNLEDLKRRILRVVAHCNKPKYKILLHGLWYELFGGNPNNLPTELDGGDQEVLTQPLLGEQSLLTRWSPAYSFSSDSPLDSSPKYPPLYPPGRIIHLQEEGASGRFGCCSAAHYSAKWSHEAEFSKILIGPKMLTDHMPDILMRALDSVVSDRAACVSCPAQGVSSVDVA
NR2E3 ag-2 – activates human NR2E3 receptor | Q9Y5X4 | inhibition of corepressor binding, % at 3.98 µM | actives 0.35% (n = 360,000) | CHO-S Gal4-NCOR/VP16-NR2E3 two-hybrid, luciferase;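 active = inhibition above the mean of all tested compounds plus 3 SD, cut at about 70% in these data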;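 also: 0% = DMSO with NR2E3 transfected cells and 100% = cells lacking NR2E3 construct; higher means lower luciferase signal from less NR2E3 corepressor binding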
NR2E3 ag confirm-1 – confirmation of human NR2E3 nuclear receptor agonists. shares compounds with NR2E3 ag-1. activation (reported as inhibition), % at 3.98 µM. actives 39% (n = 360). cell-free NR2E3 corepressor release, TR-FRET, 5 h. AID 2379; in the data active = activation above about 20%
PPARg-NCOR2 ag – releases PPARgamma from NCOR2 in NR2E3 counter-screen; actives 45% (n = 360); inhibition, % at 3.98 µM; shares compounds with NR2E3 ag-1; TR-FRET PPARg-NCOR2 coregulator interaction, biochemical; in the data active = inhibition above about 20%;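 also: 0% = DMSO vehicle and 100% = wells without protein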
DAGLB confirm – DAGLB (human) inhibition, confirmation screen; shares compounds with DAGLB inh; HEK293T DAGLB membrane lysate, EnzChek fluorogenic substrate; inhibition, % at 5.17 µM; actives 73% (n = 190); AID 504445;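 active = mean inhibition over triplicate wells above a set limit taken from the primary lipase screen, cut at about 34% in these data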;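 also: 0% = DAGLB with DMSO and 100% = wells lacking DAGLB enzyme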
NR2E3 ag confirm-2 – confirmation of human NR2E3 agonists; inhibition, % at 3.98 µM; shares compounds with NR2E3 ag-2; AID 624378; actives 51% (n = 2,300); CHO-S mammalian two-hybrid NR2E3-NCOR, luciferase luminescence;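 active = average inhibition above a cutoff equal to the mean inhibition of all tested compounds plus one SD, cut at about 70% in these data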;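 also: 0% = DMSO in NR2E3 cells and 100% = DMSO in cells lacking NR2E3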
GAL4-VP16 luc – counter-screen for NR2E3 agonists: GAL4-VP16 reporter inhibitors. shares compounds with NR2E3 ag-2. CHO-S GAL4-VP16 luciferase reporter, luminescence. inhibition, % at 3.98 µM. actives 29% (n = 2,300);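 active = mean inhibition above a cutoff equal to the average over all tested compounds plus one standard deviation, cut at about 70% in these data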;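 also: luciferase from a UAS reporter driven by GAL4-VP16 transactivation; 0% = DMSO with VP16-transfected cells and 100% = DMSO with cells lacking VP16; higher means less reporter light so more repression of VP16 activity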
Numbers without * were called inactive; / = not tested or not shown. Shown are actives, neighbours in structure and some others; about 1.1% of the full set was active somewhere.

SMILES	Vif inh	NR2E3 ag-1	HCV core dimer	MT1-MMP act inh	DAGLB inh	NR2E3 ag-2	NR2E3 ag confirm-1	PPARg-NCOR2 ag	others
COc1ccc(CC(N)c2csc(Nc3nc(C)cnc3C)n2)cc1 (stereo unspecified)	8	/	/	-1	/	1	/	/
COC(=O)C1=CN(c2ccc(F)cc2)C(N)=C(C#N)C1c1ccc(-c2ccccc2)cc1 (stereo unspecified)	/	/	/	0	/	/	/	/
N#CCC(N)=C(C#N)C#N	-4	26*	-10	-6	8	-27	0	8
C/C(=N\NC(=S)NCCc1ccccc1)c1ccc(C)cc1	-3	2	-1	-2	-12	70	/	/	NR2E3 ag confirm-2=1;GAL4-VP16 luc=-5
COc1ccc(CCNC(=O)c2cc3c(=O)n4ccccc4nc3n(Cc3ccco3)c2=N)cc1OC	2	3	23	0	1	-12	/	/
CCCCC(=O)N1CCN(c2nc3ccc(Cl)cc3s2)CC1	-18	3	3	-3	-2	50	/	/	NR2E3 ag confirm-2=66;GAL4-VP16 luc=-1
O=c1ccn([C@@H]2O[C@H](CNCc3ccccc3)[C@@H](O)[C@H]2O)c(=O)[nH]1	8	/	/	3	/	-25	/	/
Cc1ccc(-c2c3c([nH]c(=S)c2C#N)CCCC3)o1	7	49*	19	0	6	-8	82*	75*
COc1cccc(CNC(=O)COC(=O)/C(C#N)=C/c2ccc(N(C)C)cc2)c1	2	31*	/	-5	-2	-21	36*	35*
CC1C(=O)N2CCCc3cc(NC(=O)C(=O)NCCc4ccc(F)cc4)cc1c32 (stereo unspecified)	0	0	0	3	0	7	/	/
CCOC(=O)c1c(NC(=O)CSc2nnc(Cc3ccccc3)o2)sc(C(C)=O)c1C	-5	32*	10	-6	0	10	-5	5
COC(=O)c1cc2c(-c3ccccc3)cc3ccccn3c-2c1C(=O)OC	14	7	30	-11	37*	-27	/	/	DAGLB confirm=30
Cc1cc(C(=O)Nc2ccc(Cl)c(S(=O)(=O)N3CCOCC3)c2)c2ccccc2n1	-3	2	/	0	0	0	/	/
COc1ccc(NC(=O)CN(C)C(=O)c2ccc(NS(=O)(=O)c3cccc([N+](=O)[O-])c3)cc2)cc1	8	3	4	5	-2	-3	/	/
CC(C)(C)[C@@H]1C=C(C(=O)O)O[C@H](OCCCCO)C1	7	2	12	-1	0	-17	/	/
CCC(c1nnnn1-c1c(C)cccc1C)N1CCN(CCN2CCOCC2)CC1 (stereo unspecified)	/	/	/	7	/	-8	/	/
CCN(Cc1ccccc1)c1ccc(N=Nc2nn(C)c(C)c2[N+](=O)[O-])cc1	-2	-3	-12	29	59*	-20	/	/	DAGLB confirm=56*
Cc1ccc(-c2cc(C(=O)O)c3cc(Br)ccc3n2)o1	-6	31*	8	-7	6	-28	24*	36*
Cc1cc(C)n2nc(N)c(N=Nc3ccc(Cl)cc3)c2n1	-5	-8	-21	1	3	-34	/	/
CCN(CC)c1ccc(N=Nc2nn(C)c(C)c2[N+](=O)[O-])cc1	1	-10	-37	44	44*	-81	/	/	DAGLB confirm=46*
COc1cccc(C2C(C(=O)c3cc4ccccc4o3)=C(O)C(=O)N2c2cc(C)on2)c1OC (stereo unspecified)	2	24*	17	8	3	0	25*	18
Cc1onc(-c2c(F)cccc2Cl)c1C(=O)Nc1nnc(C(F)(F)F)s1	-35	23*	0	11	3	92*	20*	-11	NR2E3 ag confirm-2=96*;GAL4-VP16 luc=77*
COc1cccc2cc(C(=O)C3=C(O)C(=O)N(CCN4CCOCC4)C3c3cccc(Cl)c3)oc12 (stereo unspecified)	-11	28*	12	-8	-2	-10	13	17
COC(=O)Sc1nnc(-c2ccc(Br)cc2)o1	/	27*	10	/	/	/	22*	35*
CCc1oc2ccccc2c1C(=O)c1cc(Br)c(O)c(Br)c1	-1	38*	23	3	23	92*	31*	45*	NR2E3 ag confirm-2=98*;GAL4-VP16 luc=79*
CC(C)c1nc2sc3c(=O)[nH]c(=S)[nH]c3c2c2c1CCCC2	-4	24*	16	2	0	-19	45*	44*
Cc1ccc(CSCCNC(=O)c2ccc(N(C)S(=O)(=O)c3ccccc3)cc2)cc1	-6	22*	-6	1	-6	25	-10	4
Cc1ccc(Nc2nc(NCc3cccs3)nc3ccsc23)c(C)c1	-16	/	/	-11	/	35	/	/
COc1cc(/C=C2/C(=O)NN(c3ccc(C)c(Cl)c3)C2=O)cc([N+](=O)[O-])c1O	-3	/	/	0	39*	-35	/	/	DAGLB confirm=38*
COC(=O)COc1ccc2c(=O)c(-c3ccccc3OC)coc2c1	-4	0	2	1	-2	-25	/	/
